Bioassay records from PubChem.
CHOP inhibitor – inhibitors of CHOP induction in ER stress response | CHO-K1 CHOP-promoter luciferase, tunicamycin-induced, 15-18 h | inhibition, % at 10 µM | actives 3.8% (n = 220,000);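 active = compounds that reduced the stress-induced luciferase reporter signal by more than about 70% of percent inhibition, limit read from the data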;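 also: 0% = tunicamycin plus vehicle and 100% = wells without tunicamycin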
GAA850 FXN act – frataxin GAA850 promoter activation; HEK293 lucGAA850 FXN promoter luciferase reporter, 24 h; percent of 10 µM SAHA response; activation, % at 6 µM; actives 0.56% (n = 360,000); AID 540364;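 active = activation above the average of all compounds screened plus 3 SD, cutoff fixed separately per campaign, cut at about 7.5% in these data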;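 also: 0% = DMSO wells and 100% = 10 µM SAHA wells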
CHOP UPR activ – activators of apoptotic arm of unfolded protein response (CHOP) | CHO-CHOP luciferase reporter, UPR activation, luminescence; percent of tunicamycin response over DMSO baseline | activation, % at 10 µM | actives 0.34% (n = 330,000);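 active = at 10 µM dose, activation of 40% or more, normalized to positive control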;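 also: 100% = tunicamycin at 10 µg/mL and 0% = DMSO alone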
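Evaluation: % reporter activation, DMSO baseline versus tunicamycin full activation; System: CHO-CHOP luciferase reporter cell line; Input: 500 cells/well; Incubation: 6 h compound treatment, 37 °C; Measured by: Steady-Glo luciferase luminescence; Dosing: one dose, 10 µM in 0.5% DMSO; Buffer or medium: F12 medium, 10% FBS; Benchmarks: positive tunicamycin 10 µg/mL, negative DMSO alone.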
UPR XBP1 act – activators of adaptive arm of unfolded protein response (XBP1); CHO-XBP1 luciferase reporter, IRE1-XBP1 UPR activation, luminescence; percent of tunicamycin response, DMSO as zero; activation, % at 20 µM; actives 0.33% (n = 330,000); AID 463104;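 active = versus positive control, 20 µM dose yields 30% or more activation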;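 also: 100% = tunicamycin at 10 µg/mL and 0% = DMSO only wells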
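Test system: CHO-XBP1 luciferase reporter cells | Buffer or medium: Serum-containing F12 medium, 10% FBS | Schedule: 6 h compound exposure at 37 °C, 5% CO2 | Detection: Steady-Glo luciferase glow luminescence, 10 min after reagent addition | Read-out basis: Activation, % of tunicamycin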
Numbers without * were called inactive; x = no result shown. This excerpt belongs to a sample that is enriched for hits.

SMILES	CHOP inhibitor	GAA850 FXN act	CHOP UPR activ	UPR XBP1 act
COCCNC(=O)C1(C)CCCN(C(=O)c2cc(F)ccc2C)C1 (centres undefined)	x	0	x	x
Cc1ccc(C2NC(c3ccc(C)cc3)C(C)C(=NO)C2C)cc1 (centres undefined)	84*	-2	2	-3
COc1ccc(N2C(=S)N=C(Nc3ccccc3)C23CCCCC3)cc1	101*	0	-1	7
COc1ccccc1C1Nc2cccc3cccc(c23)N1	87*	3	1	3
CCCCn1c(=N)n(CC(=O)c2ccc([N+](=O)[O-])cc2)c2ccccc21	33	x	0	3
Cc1[nH]c2c(ccc3ccccc32)c1C1C(CCN)C1(C)C (centres undefined)	92*	-3	1	7
Cc1ccc(-c2[nH]c3ccccc3c2C(C[N+](=O)[O-])c2ccco2)cc1 (centres undefined)	89*	0	-5	-1
O=C(O)c1c(Cl)cccc1Nc1ccccc1	x	1	x	x
O=C(c1ccc2oc(CCc3ccccc3)nc2c1)N1CCC(O)CC1	x	2	4	-3
O=Nc1c(O)n(Cc2cccc(Cl)c2)c2ccccc12	73*	-1	0	2
CN(C)c1ccc(CC(=O)N2CCCC(c3cc(C(=O)Nc4ccc(C(C)(C)C)cc4)no3)C2)cc1 (centres undefined)	x	-6	x	x
C=C(C)C1CCC2(C(=O)O)CCC3(C)C(CCC4C5(C)C(C=O)C(O)C(C)(C)C5CCC43C)C12 (centres undefined)	85*	0	0	2
CSc1ccc(C2C(C#N)=C(N)Oc3c2ccc(=O)c2c(C)oc(C)c32)cc1 (centres undefined)	83*	-1	-4	-1
CS(=O)(=O)c1cc([N+](=O)[O-])c(Sc2nc3ccccc3[nH]2)c([N+](=O)[O-])c1	80*	0	-6	-5
O=c1cc(N2CCN(c3ccccc3)CC2)[nH]c(=O)n1C1CCCCC1	78*	-2	-1	5
Cc1oc(-c2ccccc2F)nc1CS(=O)(=O)CC(=O)N1CCOCC1	29	0	2	-5
COc1ccccc1NC(=O)CNC(=O)Cn1c(C)cc2ccccc2c1=O	x	3	0	-3
CCCCN(C)c1c(C)nc2ccc(C(=O)N3CCN(C(C)=O)CC3)cn12	x	1	x	x
O=C(Nc1cccc(S(=O)(=O)N2CCCCC2)c1)Nc1ccc(Cl)cc1Cl	88*	0	2	9
C[C@H]1CN([C@@H](C)CO)S(=O)(=O)c2ccc(/C=C/c3ccccc3)cc2O[C@H]1CN(C)C(=O)NC1CCCCC1	x	-1	x	x
CCOC(=O)/C(C#N)=C/c1c(Oc2cccc(C)c2)nc2c(C)cccn2c1=O	77*	-3	0	1
Cc1ccc(-c2nnn(CC(=O)N(CC3CCCO3)C(C(=O)NC3CCCC3)c3ccc(O)cc3)n2)o1 (centres undefined)	3	0	1	-2
Cc1[nH]ccc2cc3nc4ccccc4c3cc12	x	5	x	x
Cc1cc(N2CCN(c3ccc(F)cc3)CC2)nc2cc(O)ccc12	82*	-1	0	3
CCc1nc2c(OCC(N)=O)cccn2c1N(C)C(=O)C(C)C	x	-2	x	x
SMILES	CHOP inhibitor	GAA850 FXN act	CHOP UPR activ	UPR XBP1 act
COc1ccc(/C(O)=C/c2nc3ccc(C(=O)NCCc4cccc(C)c4)cc3[nH]c2=O)cc1OC	73*	3	0	-5
O=C(NCc1cccc(C(F)(F)F)c1)c1csc(COCCO)n1	x	2	x	x
CSc1nnc(Cc2sc(-c3ccccc3)nc2-c2ccccc2)o1	83*	1	3	0
O=C(N/N=C/c1cccc(Oc2ccccc2)c1)c1ccccc1Br	84*	0	-2	0
COc1ccc(CC(N)c2csc(NC(=O)C(c3ccccc3)c3ccccc3)n2)cc1 (centres undefined)	x	-1	x	x
CC1=CC(=O)c2c(O)ccc(O)c2C1=O	106*	x	x	x
Cn1c(NCCc2ccncc2)nc2cc(-c3cccc(C(F)(F)F)c3)sc2c1=O	x	0	x	x
Cc1nn(CC(O)CN2c3ccccc3Sc3ccccc32)c(C)c1Br (centres undefined)	77*	2	-2	-1
CC(=O)Nc1cccc(C(=O)/C=C/c2ccc(C)cc2)c1	-39	-7	5	17
CC1CCCCN1C(=O)Cn1c(=O)n(C2CCCCC2)c(=O)c2ccccc21 (centres undefined)	82*	0	2	-4
